Test: Toxicity liver stage against HepG2, at 10uM
Format: cell-based
Design: test concentration 10 uM, cell line HepG2-A16-CD81EGFP
Conditions: human, HepG2-A16-CD81EGFP cells; read-out: INHIBITION
In short: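 Uninfected HepG2-A16-CD81EGFP cells, 3 × 10^3 per well, 1536-well, plated on prespotted compound at 10 μM final, parasite-free screening media added to match infected plates; puromycin 10 μM positive, DMSO 0.5% negative; run in parallel with 48 h PbLuc assay at 37 °C, 5% CO2; viability by CellTiter-Glo luminescence, normalized to controls.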

| Structure (SMILES) | cytotoxicity at 10 µM [%] |
| --- | --- |
| COC(C(=O)NC1CC1)c1ccccc1 (configuration not stated) | -3.73 |
| CCOC(=O)c1cnn(-c2cc(Oc3ccccc3C)ncn2)c1N | 15.8 |
| COCCOc1ccc(NC(=O)N(CCO)C2CC2)cn1 | -2.77 |
| Fc1ccc(OCc2nnc([C@H]3CCN(Cc4cccnc4)C3)o2)cc1 | -5.72 |
| CC(C)(C)CN1CCN2C(=O)N(C3CCCCC3)C[C@H]2C1 | 4.91 |
| N#Cc1ccc(CN2C[C@@H]3OCC(=O)N(CC(N)=O)[C@@H]3C2)cc1 | -1.51 |
| COc1ccc(-c2nc(C#N)c(N(C)C)o2)cc1S(=O)(=O)N1CCCC1 | -0.773 |
| CCc1cc(=O)[nH]c(SCc2ccccn2)n1 | -0.543 |
| C[C@@H]1C[C@H]2CN(C(=O)C3=CCCCC3)C[C@H]2O1 | 7.18 |
| CC(C)N1[C@H](CN2CCCC2)C[C@@H]2CN(Cc3cnn(C)c3)CC[C@@H]21 | -147 |
| CS(=O)(=O)N1CCOC2(CCCN(c3ncc(F)cn3)C2)C1 (configuration not stated) | 5.98 |
| CN(C)CCNC(=O)c1cc(-c2cnc(N(C)C)nc2)cn1CC1CC1 | -5.81 |
| O=C1CCCN1CC1CN(C(=O)CC2CCCC2)Cc2nccn2C1 (configuration not stated) | 1.47 |
| CNC(=O)c1cc2c(nc1NCC1CC1)CCN(S(=O)(=O)C1CC1)CC2 | -13.3 |
| CSc1[nH]nc(NC(=O)c2cccnc2)c1C#N | -4.87 |
| Cc1ccccc1N1CC(c2nnc(N)s2)CC1=O (configuration not stated) | -0.411 |
| CCn1cc(S(=O)(=O)Nc2nc3c(s2)CCCC3)cn1 | 6.33 |
| CCn1ccc(NC(=O)CN2C(=O)CC(C)(C)c3ccccc32)n1 | -5.01 |
| Cc1ccc(Cn2ccc(NS(C)(=O)=O)n2)cc1 | -12.2 |
| CC(=O)Nc1ccc(S(=O)(=O)N2CCOC(Cn3ccnc3)C2)cc1 (configuration not stated) | 0.166 |
| CC(C)NC(=O)C1CCc2nnc(CNC(=O)C3CC3)n21 (configuration not stated) | 4.9 |
| COCC(=O)Nc1ccnc(OCCN(C)C)c1 | -7.67 |
| N#CCCCS(=O)(=O)NC(=O)c1ccccc1F | 0.749 |

| Structure (SMILES) | cytotoxicity at 10 µM [%] |
| --- | --- |
| CC(NC(=O)N1CCNC(=O)CC1)c1c(F)cccc1Cl (configuration not stated) | -1.66 |
| CN(CC(C)(CO)CO)C(=O)Nc1cc(F)cc(Cl)c1 | -0.19 |
| CC(=O)N(C)C(c1cccnc1)c1ccc(F)c(F)c1 (configuration not stated) | -7.69 |
| CC(NC(=O)c1ccoc1)C(=O)N(C)Cc1cccc(C(F)(F)F)c1 (configuration not stated) | -13.6 |
| CCOc1nnc(CN2CCC(c3nc4ccccc4[nH]3)CC2)s1 | -1.36 |
| N#Cc1c(CN2CCCC2Cn2cncn2)cn2ccccc12 (configuration not stated) | -2.49 |
| COCCCN(Cc1ccncc1)c1ncc(C#N)cc1Cl | 4.98 |
| CCn1cc(NC(=O)NCCN2CCCc3ccccc32)cn1 | 2.96 |
| Cc1noc(C)c1C(=O)NCC1CCCCN1Cc1ccccc1 (configuration not stated) | -4.4 |
| CCCn1cc(C(=O)NCCCC(N)=O)c2ccccc21 | 6.13 |
| COC(=O)C1CCN(C(=O)Cn2ccc(-c3ccc(F)cc3)n2)CC1 | -5.31 |
| Cc1sc2ccccc2c1S(=O)(=O)NCCNC(=O)C(C)C | -0.238 |
| CC(C)CCOc1ccc(C(C)NC(=O)CSCC(N)=O)cc1 (configuration not stated) | 10.5 |
| CCc1[nH]ncc1C(=O)N1CCN(c2nc(C)cc(OC)n2)CC1 | 3.51 |
| O=C(NCCOc1ccc(Cl)cn1)Nc1ccccn1 | 9.05 |
| CN1N=C(C(=O)N2CCN(c3ncccn3)CC2)CCC1=O | 3.62 |
| CC(NC(=O)CNC(=O)OC(C)(C)C)c1ccc(Cl)s1 (configuration not stated) | 2.99 |
| Cc1ccc(F)c(C(=O)NC2CCC(N3C(=O)CCC3=O)CC2)c1 (configuration not stated) | -6 |
| Cc1nnc(NCC(c2ccco2)N2CCCC2)c(C#N)c1C (configuration not stated) | -3.04 |
| CC(C)CC(NC(=O)c1cccc(F)c1F)C(=O)Nc1cc[nH]n1 (configuration not stated) | -7.82 |
| Cc1cc(NC(=O)NCCc2cscn2)nn1C | 2.24 |
| CC(C)(C)S(=O)(=O)CCNC(=O)c1ccc2ccccc2c1 | 0.995 |
| CCC(CNC(=O)NCc1cc[nH]n1)N1CCCC1 (configuration not stated) | -3.65 |

| Structure (SMILES) | cytotoxicity at 10 µM [%] |
| --- | --- |
| CCC(C)C(=O)NCc1cc(Br)c(OC)c(OC)c1 (configuration not stated) | 2.42 |
| CC(C)CCC(=O)Nc1ccc2oc(=O)n(CCN(C)C)c2c1 | -9.15 |
| CN(CC(=O)Nc1cc(CC2CCCCC2)n[nH]1)S(C)(=O)=O | 3.44 |
| CC(C)(C(=O)NCC(=O)N1CCCC1)c1ccccc1F | 2.66 |
| CN(C)C(=O)CN1CCN(c2ccnc3c(F)ccc(F)c23)CC1 | 4.44 |
| C[C@@H]1CN(c2ccc3c(Cl)ccnc3c2F)CC(C(N)=O)O1 (some centres not stated) | 4.11 |
| CN(C)c1ncc(CNS(=O)(=O)c2cc(F)ccc2Cl)n1C | 6.69 |
| Cc1cc(C)n(C2CN(CCc3ccncc3)C2)n1 | -1.12 |
| Cc1ccc(N2CCCC(N3CCN(CC(F)F)CC3)C2=O)cc1 (configuration not stated) | 1.66 |
| CC(CNS(=O)(=O)CCCC#N)c1ccsc1 (configuration not stated) | 3.02 |
| Cc1cc(C(=O)N(CC(C)C)CC(O)c2ccc(F)cc2)[nH]n1 (configuration not stated) | -10.2 |
| COc1ccc(C)c(NC(=O)NCc2cccc(N(C)C)n2)c1 | 6.13 |
| CC(C)CCC(C)NC(=O)c1ccc(OCC(N)=O)cc1 (configuration not stated) | -3.59 |
| Cc1cc(CNC(=O)C2CCCCN2C(=O)OC(C)(C)C)no1 (configuration not stated) | 4.91 |
| O=C1CN(Cc2nnc(-c3ccccc3Br)o2)CCN1 | 9.35 |
| CC(CN1CCOCC1)NC(=O)NCc1ccc(Cl)s1 (configuration not stated) | 1.23 |
| CN(Cc1ccc(Cl)c(Cl)c1)C(=O)CNC(N)=O | -8.87 |
| CNC(=O)CCNC(=O)c1cccc(Cn2nc(C)cc2C)c1 | -16.6 |
| O=C(CSC(F)(F)F)N1CCC2(CCCN(C3CCOCC3)C2=O)C1 (configuration not stated) | -128 |
| CCOc1ncccc1Cn1cc(-c2cncnc2)nn1 | 2.38 |
| CCN1CCN(S(=O)(=O)N2CCCC2)[C@H]2CS(=O)(=O)C[C@H]21 | -4.14 |
| CCc1cnc(C)nc1N1CCN(Cc2ccc(-c3cc[nH]n3)o2)CC1 | -0.898 |
| C[C@@H]1CN(C(=O)Cn2ccc3ncccc3c2=O)C[C@H](C)O1 | -5.64 |

| Structure (SMILES) | cytotoxicity at 10 µM [%] |
| --- | --- |
| CCN1CCc2[nH]cnc2C12CCN(c1ncc(C(=O)O)cc1Cl)CC2 | 1.46 |
| CS(=O)(=O)N1CCC2(CCCN(CCCc3ccccc3)C2=O)C1 (configuration not stated) | 2.46 |
| COCC(NC(=O)c1cnc(-c2ccncc2)nc1)c1ccnn1C (configuration not stated) | -13.1 |
| COc1cc(N2C[C@@H](C)[C@](O)(C3CC3)C2)nc(N)n1 | 0.929 |
| CC(C)NC1CCCc2nc(-c3ccccc3)ncc21 (configuration not stated) | 16.1 |
| Cc1nc(-c2cccc(C(=O)O)c2)c[nH]1 | -3.24 |
| O=C(C1CCOC1)N1CCC(Cn2cc(-c3ccsc3)nn2)CC1 (configuration not stated) | -0.039 |
| CCC(CO)N(Cc1cccs1)C(=O)CSC (configuration not stated) | 4.78 |
| COc1ccc(-n2ccnc2-c2cnc(N(C)C)nc2)cc1OC | -2.4 |
| CN(C)CCN1CC(C(=O)N2CCC(c3nccn3C)CC2)CC1=O (configuration not stated) | -7.2 |
| O=C(NCCCc1ccc(F)cc1)c1ccc(N2CCOCC2)cc1 | -4.45 |
| COc1ncccc1NC(=O)N(Cc1ccc(C(N)=O)cc1)C1CC1 | 6.66 |
| c1cnnc(NCC2CN(CC3CCOCC3)CCO2)c1 (configuration not stated) | 9.34 |
| CCc1nnc2n1CCN(CCC(=O)Nc1sccc1C#N)C2 | -23 |
| N#Cc1ccc(F)c(CN2CCCCC2Cn2cccn2)c1 (configuration not stated) | -0.674 |
| O=C(CCc1ccco1)N1CCC(Nc2cccnn2)CC1 | -20.3 |
| COc1ccccc1C(=O)N1CCOCC1c1c(C)n[nH]c1C (configuration not stated) | -8.72 |
| Cc1ncc(CN2CCCN(Cc3noc(C4CC4)n3)CC2)s1 | -8.57 |
| CC(=O)N(Cc1ncc(C)o1)C1CCN(CCc2cnn(C)c2)C1 (configuration not stated) | 0.742 |
| Cc1nnc(NC(=O)CN2CCCC2c2noc(C(C)C)n2)s1 (configuration not stated) | -9.05 |
| CCN1CCC(NC(=O)CN2CCCCC2Cn2cncn2)CC1 (configuration not stated) | 3.27 |
| OC(CN1CCC(CNCc2ccccn2)CC1)c1ccccc1 (configuration not stated) | -2.15 |
| COc1ccccc1C(=O)N1CCN(C(=O)Cc2ccccn2)CC1 | -7.57 |

| Structure (SMILES) | cytotoxicity at 10 µM [%] |
| --- | --- |
| CS(=O)(=O)N1CCC(NC(=O)COc2cccc(Cl)c2)CC1 | -5.59 |
| Cc1cc(CN2CCN(C(=O)c3sccc3C3CC3)CC2)no1 | -10 |
| CS(=O)(=O)N1CCN(CC(O)COc2ccc(Cl)cc2)CC1 (configuration not stated) | -38.6 |
| CN(Cc1ccccc1)C(=O)CS(=O)(=O)Cc1ccc(Cl)c(Cl)c1 | 0.239 |
| CCn1cnnc1CNC(=O)c1cc(Cl)ccc1O | 2.17 |
| Cc1ccc(NC(=O)N2CCC(NC(=O)c3ccc(C)o3)CC2)cc1 | 0.385 |
| O=C(C1CCC1)N1CCC2(CCNCC2)C1 | -3.39 |
| c1cnc(N2CCCC3(CN(CC4CCOCC4)CCO3)C2)cn1 (configuration not stated) | 0.37 |
| CN1CC(=O)N(c2ccccc2)CC12CCN(Cc1nccs1)C2 (configuration not stated) | 3.33 |
| CN(C)CCN1CCN(Cc2nccs2)Cc2cccnc21 | -1.08 |
| c1cncc(CN2CCC3(CC2)CC(c2cccnc2)CO3)c1 (configuration not stated) | 0.851 |
| c1cncc(CN2CCO[C@H]3[C@H](OCCN4CCCC4)CC[C@@H]32)c1 | 3.36 |
| Cc1nc(CN2CCC3(CCCN(Cc4ccncc4)C3)C2=O)cs1 (configuration not stated) | 1.38 |
| CC(C)CCN1CCc2cc(C(=O)N(C)C)c(NCC3CC3)nc2CC1 | 4.71 |
| CC(C)(C)c1n[nH]cc1CNCC1CCN(CC(F)(F)F)C1 (configuration not stated) | 3.5 |
| Cc1cccc(CN2CCOCC3(CCN(C4CCOCC4)C3)C2)c1 (configuration not stated) | -0.819 |
| Cn1cc(N2CC3(CCN(Cc4cccs4)CC3)OCC2=O)cn1 | -8.13 |
| O=C(c1ccoc1)N1CCO[C@]2(CCC[C@H]2COCc2cccnc2)C1 | 4.58 |
| CN(C)C(=O)[C@H]1C[C@H]2CN(C(=O)NCC3CCCCC3)C[C@@H]1O2 | -0.572 |
| COC1C[C@@H]2CN(C(=O)c3cc4ccc(F)cc4[nH]3)C[C@@H]2C1 (some centres not stated) | 2.93 |

From ChEMBL document CHEMBL4513216, “Probing the Open Global Health Chemical Diversity Library for Multistage-Active Starting Points for Next-Generation Antimalarials” (ACS Infect Dis, 2020)
